Source: ChEMBL document CHEMBL1147962, “Synthesis and antifungal activity of novel s-substituted 6-fluoro-4-alkyl(aryl)thioquinazoline derivatives” (Bioorg Med Chem, 2007)
≈ marks a conversion by molar mass, not a printed value. Calls of active or inactive are those of the source. No cut-off for these calls is given here.

What was measured:
[1] = system: Fusarium graminearum; assay: Antifungal activity against Gibberella zeae at 500 ug/mL; assay type: functional
[2] = system: Cytospora; assay: Antifungal activity against Cytospora mandshurica at 500 ug/mL; assay type: functional
[3] = system: Fusarium oxysporum; assay: Antifungal activity against Fusarium oxysporum at 500 ug/mL; assay type: functional
[4] = system: Fusarium oxysporum; assay: Effect on mycelial reducing sugar content in Fusarium oxysporum after 12 hrs; assay type: functional
Summary of the method: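 F. oxysporum mycelia were treated and sampled from 0.5 h to 12 h. Mycelial reducing sugar content (mg/mL) was measured at each time point against an untreated control.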

[5] = system: Botrytis cinerea; assay: Antifungal activity against Botrytis cinerea; assay type: functional, organism-based
[6] = system: Fusarium oxysporum; assay: Increase in membrane permeability of Fusarium oxysporum at 100 ug/mL after 5 mins; assay type: functional
Summary of the method: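 F. oxysporum cells were treated and sampled from 5 min onward over a longer time course. Cell-membrane relative permeability rate (%) was measured against an untreated control, with Hymexazol as reference.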

[7] = system: Sclerotinia sclerotiorum; assay: Antifungal activity against Sclerotinia sclerotiorum; assay type: functional, organism-based
[8] = system: Fusarium oxysporum; assay: Decrease in mycelial chitinase activity assessed as D-GlcNAc content in Fusarium oxysporum after 1 hrs; assay type: functional
Summary of the method: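 F. oxysporum mycelia were treated over a time course up to 24 h and compared with an untreated control, with Hymexazol as reference fungicide. Chitinase activity was read as the D-GlcNAc content (mg/mL) produced by the enzyme in 1 h.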

[9] = system: Rhizoctonia solani; assay: Antifungal activity against Rhizoctonia solani; assay type: functional, organism-based
[10] = system: Fusarium graminearum; assay: Antifungal activity against Gibberella zeae; assay type: functional, organism-based
[11] = system: Thanatephorus cucumeris; assay: Antifungal activity against Thanatephorus cucumeris; assay type: functional, organism-based
[12] = system: Fusarium oxysporum; assay: Antifungal activity against Fusarium oxysporum; assay type: functional, organism-based
Summary of the method: (§1)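 Preliminary fungicidal bioassay on plant-pathogenic fungi (G. zeae, F. oxysporum, C. mandshurica), with the commercial fungicide Hymexazol as reference.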

[13] = system: Colletotrichum gloeosporioides; assay: Antifungal activity against Colletotrichum gloeosporioides; assay type: functional, organism-based
[14] = system: Cytospora; assay: Antifungal activity against Cytospora mandshurica; assay type: functional; summary of the method: as §1
[15] = system: Phytophthora infestans; assay: Antifungal activity Phytophthora infestans; assay type: functional, organism-based
[16] = system: Fusarium oxysporum; assay: Decrease in mycelial reducing sugar content in Fusarium oxysporum after 0.5 hrs relative to control; assay type: functional; parameters: scale not given: the % may be the effect or the level left
Summary of the method: (§2)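 Reducing sugar content (mg/mL) of F. oxysporum mycelia was followed over time, sampled from 0.5 h to 12 h of treatment, against an untreated control.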

[17] = system: Fusarium oxysporum; assay: Decrease in mycelial reducing sugar content in Fusarium oxysporum at 6 hrs; assay type: functional, organism-based; summary of the method: as §2
[18] = system: Fusarium oxysporum; assay: Inhibition of sporule germination of Fusarium oxysporum at 60 ug/mL; assay type: functional
Summary of the method: (§3)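 F. oxysporum spores were exposed to a concentration series. Germination was scored as percentage of spores germinated, and inhibition was calculated relative to an untreated control.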

[19] = system: Fusarium oxysporum; assay: Decrease in mycelial chitosan content in Fusarium oxysporum after 6 hrs relative to control; assay type: functional; parameters: scale not given: the % may be the effect or the level left
Summary of the method: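 Chitosan content was measured as D-GlcNAc in F. oxysporum mycelia from treated cultures and read 6 h after inoculation. An untreated culture served as control and Hymexazol as the reference fungicide.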

[20] = system: Fusarium oxysporum; assay: Effect on hyphal morphology of Fusarium oxysporum at 100 ug/mL; assay type: functional, organism-based
Summary of the method: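 Hyphae and cell contents of treated F. oxysporum were examined microscopically against untreated control hyphae.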

[21] = system: Fusarium oxysporum; assay: Effect on sporule germination of Fusarium oxysporum at 100 ug/mL; assay type: functional; summary of the method: as §3
[22] = system: Fusarium oxysporum; assay: Increase in mycelial soluble protein content in Fusarium oxysporum relative to control after 0.5 hrs; assay type: functional
Summary of the method: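 Soluble protein content of treated F. oxysporum mycelia was followed from 0.5 h of exposure and expressed relative to an untreated control. Hymexazol was run alongside as reference.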

SMILES	inhibition at 500 µg/mL [1] [%]	inhibition at 500 µg/mL [2] [%]	inhibition at 500 µg/mL [3] [%]	EC50 [5] [µg/mL]	EC50 [7] [µg/mL]	EC50 [9] [µg/mL]	EC50 [10] [µg/mL]	EC50 [11] [µg/mL]	EC50 [12] [µg/mL]	EC50 [13] [µg/mL]	EC50 [14] [µg/mL]	EC50 [15] [µg/mL]	also measured
Fc1ccc2ncnc(SCc3ccccc3)c2c1	15	21.4	18.9										
CCOC(=O)CSc1ncnc2ccc(F)cc12	13.3	30.1	20.3										
Cc1cc(O)no1 [HYMEXAZOL]	100	91.2	91.3	4.6 (≈ 46.4 µM)	5.1 (≈ 51.5 µM)								Activity [4]: 0.85 mg/mL; Activity [6]: 6%; Activity [8]: 0.0411 mg/mL
C=CCSc1ncnc2ccc(F)cc12	100	96.9	92.3	42.4 (≈ 192 µM)	35.2 (≈ 160 µM)	46.3 (≈ 210 µM)	37 (≈ 168 µM)	40.6 (≈ 184 µM)	32.2 (≈ 146 µM)	21.4 (≈ 97.2 µM)	23.3 (≈ 106 µM)	51.2 (≈ 232 µM)	
Fc1ccc2ncnc(SCc3ccc(Cl)nc3)c2c1	16.3	38.5	21.9										
CCCSc1ncnc2ccc(F)cc12	96.4	94.8	89.3	13 (≈ 58.5 µM)	17.1 (≈ 76.9 µM)	29.2 (≈ 131 µM)	30.1 (≈ 135 µM)	46.2 (≈ 208 µM)	25.1 (≈ 113 µM)	40.1 (≈ 180 µM)	25.8 (≈ 116 µM)	26.9 (≈ 121 µM)	
COc1ccc(C(=O)CSc2ncnc3ccc(F)cc23)c(OC)c1OC	6.2	11.2	5.3										
CCSc1ncnc2ccc(F)cc12	100	100	98.5	8.3 (≈ 39.9 µM)	11.4 (≈ 54.7 µM)	24.9 (≈ 120 µM)	12.4 (≈ 59.5 µM)	30.8 (≈ 148 µM)	18.2 (≈ 87.4 µM)	64.2 (≈ 308 µM)	19.2 (≈ 92.2 µM)	26.8 (≈ 129 µM)	Activity [16]: 19.8%; Activity [4]: 0.67 mg/mL; Activity [17]: Active; inhibition at 60 µg/mL [18]: 32.9%; Activity [6]: 12%; Activity [8]: 0.0364 mg/mL; Activity [19]: 6.1%; Activity [20]: Active; Activity [21]: 6.5%; Activity [22]: 33.1%
Fc1ccc2ncnc(SCc3ccc(Cl)cc3)c2c1	7.6	11.8	5.9										
